Bioassay records as filed in PubChem.
CASP6 VEID inh – human caspase-6 inhibitors, primary screen, biochemical, VEID-R110 fluorescence, single point, set 2; inhibition, % at 12.5 µM; P55212; AID 686996, 2013; purified caspase-6, Z-VEID-R110 cleavage fluorescence; 0.53% of 350,000 active;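 active means mean inhibition across replicates at least about 35%, with every replicate also reaching that limit, limit read from the data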
Target sequence (P55212 24-179 limits assumed): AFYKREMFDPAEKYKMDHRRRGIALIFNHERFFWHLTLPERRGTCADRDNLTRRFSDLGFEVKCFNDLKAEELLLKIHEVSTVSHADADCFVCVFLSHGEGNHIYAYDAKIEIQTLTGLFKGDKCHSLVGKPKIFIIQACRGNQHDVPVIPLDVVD
Target sequence (P55212 194-293 limits assumed): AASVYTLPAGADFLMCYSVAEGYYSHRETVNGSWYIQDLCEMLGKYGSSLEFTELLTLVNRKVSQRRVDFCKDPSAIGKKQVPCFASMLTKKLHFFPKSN
MBD2 DNA inh – inhibitors of MBD2 binding to methylated DNA, primary screen, biochemical, TR-FRET, DNA-binding domain, human; Methyl-CpG-binding domain protein 2 (Homo sapiens), Q9UBB5; AID 686964, 2013; 0.31% of 370,000 active; MBD2 binding to methylated oligonucleotide; inhibition, % at 4.4 µM; in the data active means inhibition above about 13%
UHRF1 MBD2 ctr – UHRF1 methylated DNA binding inhibitors, primary screen, counter-screen for MBD2 inhibitor project, biochemical, TR-FRET, human UHRF1, single concentration. E3 ubiquitin-protein ligase UHRF1 (Homo sapiens), Q96T88. UHRF1 binding to methylated oligo. AID 687016, 2013. 0.75% of 370,000 active. inhibition, % at 4.4 µM; in the data active means inhibition above about 21%;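 further: UHRF1 SRA domain binding a hemimethylated CpG hairpin DNA probe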
TDP2 absorb – human TDP2 enzyme inhibitors, primary screen, biochemical, epi absorbance, recombinant enzyme; 0.34% of 370,000 active; Tyrosyl-DNA phosphodiesterase 2 (Homo sapiens), O95551; T5PNP hydrolysis, p-nitrophenol absorbance 415 nm; inhibition, % at 12.8 µM;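 active means inhibition above the mean of all tested compounds plus 3 SD, set per campaign, cut at about 25% in these data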
Target sequence (O95551 whole entry, looked up): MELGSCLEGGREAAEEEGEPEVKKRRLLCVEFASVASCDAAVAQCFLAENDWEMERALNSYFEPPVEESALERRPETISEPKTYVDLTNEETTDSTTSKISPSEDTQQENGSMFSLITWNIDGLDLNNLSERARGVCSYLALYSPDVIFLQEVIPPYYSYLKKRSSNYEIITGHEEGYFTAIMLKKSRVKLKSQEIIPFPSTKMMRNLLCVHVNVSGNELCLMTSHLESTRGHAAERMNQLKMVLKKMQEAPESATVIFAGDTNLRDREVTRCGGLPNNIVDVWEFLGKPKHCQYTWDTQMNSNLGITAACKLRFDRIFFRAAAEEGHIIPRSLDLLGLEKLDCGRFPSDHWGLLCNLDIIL
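System – recombinant human TDP2 · Amount – 120 nM TDP2 per well · Buffer or medium – Mg2+-containing Tris-HCl buffer, pH 7.5 · Reagent – T5PNP substrate, 5 mM · Dosing – 12.8 µM single point, 1% DMSO · Incubation – 2 h at 37 °C · Measured by – epi absorbance · Read-out basis – percent inhibition · Benchmarks – high control without enzyme, low control DMSO plus TDP2 · Repeats – singlicate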
NSD2 HMT inh – NSD2 histone methyltransferase inhibitors, primary screen, biochemical, AlphaScreen, single concentration, set 2. NSD2 peptide methylation, 120 min. Histone-lysine N-methyltransferase NSD2 (Homo sapiens), O96028. 0.54% of 310,000 active. inhibition, % at 12.5 µM; in the data active means inhibition above about 50%
LEDGF integ inh – blockers of LEDGF/p75-dependent integrase strand transfer – biochemical, TR-FRET, high throughput, primary screen. 0.64% of 370,000 active. HIV-1 integrase (with human LEDGF/p75). TR-FRET IN-LEDGF/p75 DNA integration, Eu/Cy5. inhibition, % at 3.7 µM;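 active means inhibition above the screen-wide mean plus 3 SD, cut at about 13% in these data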;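 further: signal is the Cy5 over europium emission ratio at 671 and 618 nm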
IN multimer act – HIV-1 IN multimer formation enhancers, counter-screen for LEDGF/p75 integration inhibitor project, biochemical, TR-FRET; shares compounds with LEDGF integ inh; TR-FRET HIV-1 integrase multimerization; activation, % at 7.7 µM; 17% of 2,000 active; in the data active means activation above about 8.9%
TRFRET interf – TR-FRET optical interference artefacts, confirmation, artefact control for LEDGF/p75-dependent integration inhibitor project, biochemical, HIV-1 IN multimerization | shares compounds with LEDGF integ inh | TR-FRET optical interference counterscreen | inhibition, % at 7.7 µM | 2,000 tested, under 10 active | AID 1053135, 2014;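 active means inhibition above the mean over all tested compounds plus 3 SD, which no compound reached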
LEDGF integ conf – inhibitors of HIV-1 IN-LEDGF/p75 DNA integration, confirmation, biochemical, TR-FRET | shares compounds with LEDGF integ inh | TR-FRET LEDGF/p75-dependent HIV-1 integration | inhibition, % at 3.7 µM | 36% of 2,000 active | AID 1053136, 2014; in the data active means inhibition above about 14%
Numbers stand for hits; – = inactive; · = no result given. This is a sample that favours compounds with a hit; in the whole collection about 1.8% have one here.

SMILES	CASP6 VEID inh	MBD2 DNA inh	UHRF1 MBD2 ctr	TDP2 absorb	NSD2 HMT inh	LEDGF integ inh	IN multimer act	TRFRET interf	LEDGF integ conf
Fc1ccc(CNC(=S)Nc2cccc(Cl)c2)cc1	·	–	–	–	–	15	–	–	–
O=C(c1cn(-c2ccccc2)nc1-c1ccncc1)n1nnc2ccccc21	–	–	–	–	–	16	–	–	–
C[C@H]1CN([C@@H](C)CO)S(=O)(=O)c2ccc(C#CC3CC3)cc2O[C@@H]1CN(C)C(=O)c1cccnc1	–	·	·	·	·	·	·	·	·
CCc1cc(=O)oc2cc(C)c(CN3CCCC(C)C3)c(O)c12 (stereo not drawn)	·	–	27	–	–	19	–	–	20
O=C(CS(=O)(=O)Cc1ccccc1)Nc1ccc(Cl)cn1	·	–	–	–	–	88	–	–	–
CC1=NN(C(N)=S)C(=O)C1N=Nc1ccc(C)cc1C (stereo not drawn)	·	–	–	–	–	–	·	·	·
O=C(O)c1cn(-c2ccccc2)nc1-c1ccncc1	·	–	–	–	–	–	·	·	·
CO[C@H]1CN(C)C(=O)c2cc(NC(=O)c3ccccc3F)ccc2OC[C@@H](C)N(C)C[C@H]1C	–	·	·	·	·	·	·	·	·
CC(OC(=O)c1ccc2ccccc2n1)C(=O)Nc1ccc(N2CCOCC2)cc1 (stereo not drawn)	·	–	–	–	–	14.9	–	–	–
Cc1c(Cl)cnc(NC(=O)COC(=O)/C=C/c2ccco2)c1Cl	–	–	–	–	–	–	·	·	·
CCCC(=O)Nc1nc2ccc(OCC)cc2s1	–	–	–	–	·	–	·	·	·
COCCNCC(O)CON=C1c2ccccc2-c2ccccc21 (stereo not drawn)	–	–	–	–	–	–	·	·	·
CCOC(=O)C(C)Sc1ccc2nnc(-c3ccc(F)cc3)n2n1 (stereo not drawn)	·	–	–	–	–	15	–	–	–
O=C(c1cc(-c2cccc(O)c2)on1)N1CCCCCC1	–	–	–	–	–	47	–	–	–
CCC(=O)Nc1ccc(C(=O)NNC(=O)c2cc(OC)c(OC)c(OC)c2)cc1	–	–	–	–	–	–	·	·	·
O=C1C(=Cc2cccc(O)c2O)SC(=S)N1CCCN1CCOCC1	–	–	–	–	–	24	18	–	–
Cc1[nH]c(=O)[nH]c1C(=O)CCCCC(=O)OCC(=O)Nc1ccccn1	·	–	–	–	142	82	–	–	81
CCCCCn1c(=O)[nH]c2cc(C(=O)N3CCN(c4ccc(C(C)=O)cc4)CC3)ccc2c1=O	–	–	–	–	–	–	·	·	·
CCCCc1cc(=O)oc2cc(C)c(CN3CCCC3)c(O)c12	·	–	–	–	–	17	–	–	16
COc1ccc2c3c([nH]c2c1)[C@H](CO)N(C(=O)C1CCCC1)CC31CN(Cc2nccs2)C1	–	·	·	·	·	·	·	·	·
C[C@H]1CN([C@@H](C)CO)C(=O)c2cccc(NC(=O)NC3CCCCC3)c2O[C@H]1CN(C)S(C)(=O)=O	–	·	·	·	·	·	·	·	·
COc1ccc2c3c([nH]c2c1)[C@@H](CO)N(C(=O)c1cccc(F)c1)CC31CN(C(=O)CC2CC2)C1	–	·	·	·	·	·	·	·	·
CN=c1scc(C)n1/N=C/c1ccc(O)c(O)c1O	·	–	–	–	–	57	33	–	40
Cc1nnc(SCC(=O)Nc2ccc(Cl)cn2)n1Cc1ccccc1	·	–	–	–	–	16	–	–	–
O=C(CN1C(=O)S/C(=C/C=C/c2ccccc2)C1=O)Nc1ccc(C(=O)O)cc1	–	–	–	–	–	–	·	·	·
SMILES	CASP6 VEID inh	MBD2 DNA inh	UHRF1 MBD2 ctr	TDP2 absorb	NSD2 HMT inh	LEDGF integ inh	IN multimer act	TRFRET interf	LEDGF integ conf
C[C@@H]1CCCCO[C@@H](CN(C)S(C)(=O)=O)[C@H](C)CN([C@@H](C)CO)C(=O)c2cc(NC(=O)c3ccccc3)ccc2O1	–	·	·	·	·	·	·	·	·
O=C(Nc1ccc(C(=O)O)cc1)/C(=C\c1ccco1)NC(=O)c1ccccc1Cl	–	–	–	–	–	17	–	–	–
CC(O)CC(=O)OC[C@]12CC[C@H]3[C@@](C)(CC[C@H]4C(C)(C)CCC[C@]34C)[C@@H]1CC(C1=CC(=O)OC1O)O2 (stereo partly drawn)	–	–	–	–	·	23	–	–	41
CCn1ncc(NC(=S)Nc2ccc(OC)c(OC)c2)c1C(N)=O	–	–	–	–	–	14	–	–	–
CC(C)Cc1nc(SCC(=O)Nc2nnc(CC(C)C)s2)n[nH]1	–	–	–	–	·	14	–	–	–
Nc1ccc2cc3ccc(N)cc3nc2c1	·	–	–	–	·	43.8	32.8	–	73.7
COC1=C[C@H](C(=O)NCc2ccc(Br)cc2)[C@H](C)[C@@H](c2ccccc2)CC1=O	·	–	–	–	·	22	–	–	–
O=C(N/N=C/c1ccc2ncccc2c1)c1cc(-c2cccs2)nc2ccccc12	–	–	–	–	–	23	–	–	–
CCCNC(=O)N1CC2(CCN(Cc3cccc(F)c3)CC2)c2c([nH]c3cc(OC)ccc23)[C@H]1CO	–	·	·	·	·	·	·	·	·
Cn1cc(S(=O)(=O)NCCc2ccccc2)c(=O)n(C)c1=O	–	–	–	–	–	–	·	·	·
CO[C@@H]1CN(C)C(=O)c2ccc(NC(C)=O)cc2OC[C@@H](C)N(Cc2cc(-c3ccccc3)on2)C[C@H]1C	–	·	·	·	·	·	·	·	·
Clc1ccc2nc(-c3ccccc3)c(Cc3ccccc3)n2c1	–	–	–	–	·	27	–	–	–
COc1ccc2c(c1)C(c1ccc(C)o1)=NNC(c1cccnc1)=N2	–	–	–	–	·	19	–	–	–
COc1ccc(-c2ccc(C(=O)NCC3CC3)c3occc23)c(C)c1	–	–	–	–	–	–	·	·	·
NC(c1csc(Nc2ccccn2)n1)C1CCCCC1 (stereo not drawn)	–	–	–	–	–	14	–	–	–
